Experimental data: ChEMBL document CHEMBL2311421, “Synthesis, crystal structure and antidiabetic activity of substituted (E)-3-(Benzo [d]thiazol-2-ylamino) phenylprop-2-en-1-one” (Eur J Med Chem, 2013); call rule not given here

Columns and labels:
[1] = Inhibition of Swiss mouse liver glucosidase
Method in brief: (§1)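 Enzyme source: tissue homogenates of pancreas, liver or small intestine from 12 h-starved 10-week-old male Swiss mice (20 g), made 1:10 w/v in ice-cold 10 mM phosphate buffer with 6 mM NaCl plus protease inhibitors. Spun at 10,000 rpm for 10 min; supernatant diluted to A280 0.4. Assayed as for amylase. IC50 from mean of n = 3.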

Pancreatic alpha-amylase = target: T1, Pancreatic alpha-amylase (Sus scrofa, UniProt P00690); assay: Inhibition of pig pancreatic alpha-amylase by Bernfeld method
T1 sequence (P00690 whole entry): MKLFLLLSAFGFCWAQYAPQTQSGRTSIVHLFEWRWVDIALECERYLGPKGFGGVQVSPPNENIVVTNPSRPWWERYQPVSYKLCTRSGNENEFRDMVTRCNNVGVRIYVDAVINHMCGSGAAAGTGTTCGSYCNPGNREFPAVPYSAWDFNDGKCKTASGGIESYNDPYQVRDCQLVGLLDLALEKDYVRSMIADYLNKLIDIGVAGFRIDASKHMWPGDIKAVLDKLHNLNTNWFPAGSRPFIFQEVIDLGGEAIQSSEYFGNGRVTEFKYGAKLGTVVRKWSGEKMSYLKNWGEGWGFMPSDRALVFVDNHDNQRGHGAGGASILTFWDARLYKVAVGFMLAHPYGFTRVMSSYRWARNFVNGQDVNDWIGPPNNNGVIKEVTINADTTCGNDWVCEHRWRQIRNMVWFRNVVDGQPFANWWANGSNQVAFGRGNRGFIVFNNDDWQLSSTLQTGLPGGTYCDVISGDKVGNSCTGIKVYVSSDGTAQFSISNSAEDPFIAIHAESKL

[2] = Inhibition of Swiss mouse intestinal glucosidase; method in brief: as §1
[3] = Inhibition of Swiss mouse pancreatic glucosidase; method in brief: as §1

SMILES: CCOc1ccc2nc(N/C(=C\C(=O)c3ccc(C)cc3)SC)sc2c1
- IC50 ([1]; read-out: IC50): 24.2 µM
- IC50 (Pancreatic alpha-amylase): 18.9 µM
- IC50 ([2]; read-out: IC50): 23.5 µM
- IC50 [3]: 19.9 µM

SMILES: CCOc1ccc2nc(N/C(=C\C(=O)c3ccc(Br)cc3)SC)sc2c1
- IC50 ([1]; read-out: IC50): 15.7 µM
- IC50 (Pancreatic alpha-amylase): 15.9 µM
- IC50 ([2]; read-out: IC50): 31.9 µM
- IC50 [3]: 20.9 µM

SMILES: CS/C(=C/C(=O)c1ccc(Br)cc1)Nc1nc2ccccc2s1
- IC50 ([1]; read-out: IC50): 15.4 µM
- IC50 (Pancreatic alpha-amylase): 17.8 µM
- IC50 ([2]; read-out: IC50): 45.3 µM
- IC50 [3]: 21.7 µM

SMILES: CCOc1ccc2nc(N/C(=C\C(=O)c3ccccc3)SC)sc2c1
- IC50 [1]: Not Active
- IC50 (Pancreatic alpha-amylase): 16.3 µM
- IC50 [2]: Not Active
- IC50 [3]: 18 µM

SMILES: CS/C(=C/C(=O)c1ccc(Br)cc1)Nc1nc2cc(C)c(C)cc2s1
- IC50 ([1]; read-out: IC50): 16.7 µM
- IC50 (Pancreatic alpha-amylase): 16.9 µM
- IC50 ([2]; read-out: IC50): 25.9 µM
- IC50 [3]: 24.7 µM

SMILES: CS/C(=C/C(=O)c1ccc(Cl)cc1)Nc1nc2ccccc2s1
- IC50 ([1]; read-out: IC50): 15 µM
- IC50 (Pancreatic alpha-amylase): 20.3 µM
- IC50 ([2]; read-out: IC50): 44.5 µM
- IC50 [3]: 32.4 µM

SMILES: CCOc1ccc2nc(N/C(=C\C(=O)c3ccc(Cl)cc3)SC)sc2c1
- IC50 ([1]; read-out: IC50): 17.4 µM
- IC50 (Pancreatic alpha-amylase): 17.9 µM
- IC50 ([2]; read-out: IC50): 14.7 µM
- IC50 [3]: 26.5 µM

SMILES: CS/C(=C/C(=O)c1ccc(F)cc1)Nc1nc2ccccc2s1
- IC50 ([1]; read-out: IC50): 21.7 µM
- IC50 (Pancreatic alpha-amylase): 19.9 µM
- IC50 ([2]; read-out: IC50): 32.1 µM
- IC50 [3]: 33.6 µM

SMILES: CCOc1ccc2nc(N/C(=C\C(=O)c3ccc(F)cc3)SC)sc2c1
- IC50 ([1]; read-out: IC50): 24.2 µM
- IC50 (Pancreatic alpha-amylase): 18.4 µM
- IC50 ([2]; read-out: IC50): 49.4 µM
- IC50 [3]: 23.5 µM

SMILES: CCOc1ccc2nc(N/C(=C\C(=O)c3ccc(OC)cc3)SC)sc2c1
- IC50 ([1]; read-out: IC50): 21.4 µM
- IC50 (Pancreatic alpha-amylase): 18.6 µM
- IC50 ([2]; read-out: IC50): 29.3 µM
- IC50 [3]: 23.2 µM

SMILES: CS/C(=C/C(=O)c1ccc(C)cc1)Nc1nc2ccccc2s1
- IC50 ([1]; read-out: IC50): 22.5 µM
- IC50 (Pancreatic alpha-amylase): 20.6 µM
- IC50 ([2]; read-out: IC50): 30 µM
- IC50 [3]: 26.9 µM

SMILES: C[C@H]1O[C@H](O[C@H]2[C@H](O)[C@@H](O)[C@@H](O[C@H]3[C@H](O)[C@@H](O)C(O)O[C@@H]3CO)O[C@@H]2CO)[C@H](O)[C@@H](O)[C@@H]1N[C@H]1C=C(CO)[C@@H](O)[C@H](O)[C@H]1O (some centres not stated) [ACARBOSE]
- IC50 ([1]; read-out: IC50): > 100 µM
- IC50 [2]: Not Active
- IC50 [3]: > 100 µM
